Assay outcomes as filed in PubChem.
E coli WT exp – growth inhibitors of wild-type E. coli, primary screen, strain BW25113, expanded library, OD600 | OD600 absorbance | growth inhibition, % at 100 µM | actives 0.15% (n = 98,000) | AID 710, 2007;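 active = growth inhibition above about 50% at one test dose, limit read from the data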;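 note: growth measured after 20 h incubation at 37 °C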
CYP2C9 inh – blockers of cytochrome P450 2C9 activity – biochemical, luminescence, ADME assay, primary screen; P11712; CYP2C9 Supersomes, luciferin-H conversion; inhibition, % at 5 µM; actives 20% (n = 96,000);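 active = blocking of liver enzyme CYP2C9 beyond about 50% at 5 µM, limit read from the data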
Target sequence (P11712 whole entry, looked up): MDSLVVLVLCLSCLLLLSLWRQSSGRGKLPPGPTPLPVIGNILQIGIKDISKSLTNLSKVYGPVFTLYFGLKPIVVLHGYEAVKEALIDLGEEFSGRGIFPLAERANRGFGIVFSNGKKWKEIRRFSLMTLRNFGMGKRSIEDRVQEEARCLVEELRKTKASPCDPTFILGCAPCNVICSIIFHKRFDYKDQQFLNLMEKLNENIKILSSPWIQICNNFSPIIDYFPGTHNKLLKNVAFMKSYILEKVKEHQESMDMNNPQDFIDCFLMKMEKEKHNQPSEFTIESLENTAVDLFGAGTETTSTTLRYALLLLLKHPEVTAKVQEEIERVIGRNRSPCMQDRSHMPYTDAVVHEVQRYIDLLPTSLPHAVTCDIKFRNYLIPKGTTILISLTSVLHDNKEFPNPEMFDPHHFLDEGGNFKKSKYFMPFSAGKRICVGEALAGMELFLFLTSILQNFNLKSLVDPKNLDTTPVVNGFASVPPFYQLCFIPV
CYP2C9 act – human CYP2C9 activators, primary screen, biochemical, luminescence. recombinant CYP2C9, luciferin-H conversion; hits give high values; factor 1 = untreated enzyme, 0 = blocked. activation factor at 5 µM. actives 1.4% (n = 96,000). AID 1024, 2008;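 active = activation factor of 2 or more for CYP2C9 at a 5 µM dose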;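 note: 0 = sulfaphenazole-blocked wells and 1 = vehicle-only wells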
CYP2C19 activ – human CYP2C19 activators, primary screen, biochemical, luminescence. Cytochrome P450 2C19 (Homo sapiens), P33261. recombinant CYP2C19, luciferin-H EGE luminescence; hits give high values; 0 = fully inhibited enzyme, 1 = untreated enzyme. activation factor at 5 µM. 96,000 tested, under 10 active;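 active = activation factor of at least 2 at 5 µM in the primary screen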;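 note: 0 = wells with 2.5 mM tranylcypromine and 1 = vehicle-only wells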
Ecoli tolC – growth inhibitors of E. coli tolC mutant, primary screen, strain BW25113 ΔtolC::kan, 384-well; OD615; growth inhibition, % at 10 µM (by protocol); actives 2.2% (n = 65,000); AID 573, 2007;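 active = growth inhibition at or above a cutoff equal to the mean over every tested compound plus 3 SD, cut at about 60% in these data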;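 note: growth measured after 20 h incubation at 37 °C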
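Signal: optical density read at 615 nm; Assay system: E. coli ΔtolC::kan strain BW25113; Times: 20 h incubation with compound, 37 °C; Dosing: 10 µM final, single dose.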
CYP2C19 inh – blockers of cytochrome P450 2C19 activity – biochemical, luminescence, ADME assay, primary screen | P33261 | CYP2C19 Supersomes, luciferin-H EGE luminescence, 30 min | inhibition, % at 5 µM | actives 21% (n = 96,000) | AID 778, 2007;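 active = CYP2C19 inhibition above a set limit at 5 µM in the primary screen, cut at about 50% in these data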;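 note: plate controls were negative control wells for no effect and 2.5 mM tranylcypromine positive control for full effect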
* hit, by the source's call; nt = no result shown. An excerpt weighted towards active compounds, which were near 29% of everything screened.

SMILES | E coli WT exp | CYP2C9 inh | CYP2C9 act | CYP2C19 activ | Ecoli tolC | CYP2C19 inh
O=S(=O)(Nc1ccc2c(c1)OCCO2)c1cccc2nsnc12 | 16 | 35 | 0.7 | 0.4 | 8 | 60*
COc1ccc(Cl)cc1C(=O)Nc1cc(=O)n(C)c(=O)n1C | nt | nt | nt | nt | -11 | nt
COc1ccccc1-c1nnc(NC(=O)C(C)C)s1 | -1 | 20 | 0.8 | 0.7 | 8 | 28
Nc1nc(SCc2c(F)cccc2Cl)[nH]c(=O)c1-c1ccccc1 | -1 | -1 | 1 | 1 | nt | -1
Cc1cc(OCC(=O)Nc2ccc3c(c2)OCCO3)ccc1Cl | 5 | 15 | 0.9 | 0.8 | 36 | 17
CCOc1ccc(C(c2c(C)[nH][nH]c2=O)c2c(C)[nH][nH]c2=O)cc1OC | -1 | 29 | 0.7 | 0.9 | nt | 14
CCOC(=O)C1CCN(Cc2coc3c(Cl)cc(Cl)cc3c2=O)CC1 | 2 | -80 | 1.8 | 0.9 | nt | 7
CC(C)(C)CC(=O)Nc1cccc2c1CCCC2 | 0 | 8 | 0.9 | 0.5 | nt | 46
O=C(COC(=O)c1ccc(S(=O)(=O)N2CCCC2)cc1)NCc1ccccc1 | 1 | 56* | 0.4 | 0.6 | -1 | 42
CCOc1cc(C(c2c(C)[nH][nH]c2=O)c2c(C)[nH][nH]c2=O)ccc1OC(=O)c1cccc([N+](=O)[O-])c1 | 4 | 54* | 0.5 | 0.6 | nt | 41
CCOc1ccc(/C(O)=C2\C(=O)C(=O)N(CCOCCO)C2c2ccccc2OC)cc1 (stereo not drawn) | 9 | -5 | 1 | 1.1 | nt | -14
O=C(Nc1ccccc1C(=O)NCc1ccc(Cl)cc1)c1ccco1 | -8 | 58* | 0.4 | 0.8 | 3 | 22
COCCCNC(=O)c1ccc(Cn2c(=O)c3ccccc3n(Cc3cc(C)ccc3C)c2=O)cc1 | -8 | 82* | 0.2 | 0.3 | nt | 75*
COC(=O)c1[nH]c2ccccc2c1NC(=O)CN1CCC(C(N)=O)(N2CCCCC2)CC1 | 1 | 49 | 0.5 | 0.8 | -15 | 18
CCN(CC)S(=O)(=O)c1cccc(-c2nnc(SCc3ncc(-c4ccccc4)o3)n2C)c1 | 3 | 51* | 0.5 | 0.6 | 22 | 38
O=C1CCCC2=C1C(c1ccco1)Nc1ccc(C(=O)c3ccccc3)cc1N2 (stereo not drawn) | 13 | 32 | 0.7 | 0.7 | 35 | 34
CCS(=O)(=O)C(=C(Nc1ccc(OC)cc1)Nc1ccc(OC)cc1)S(=O)(=O)CC | -5 | -7 | 1.1 | 1 | 4 | 2
CCOc1ccc(NC(=O)CSc2nc(C)c3c(c2C#N)CCCC3)cc1 | -4 | -8 | 1.1 | 1 | nt | 4
CN(C)C(=O)COC(=O)[C@H](Cc1ccccc1)NC(=O)c1ccco1 | 3 | 16 | 0.8 | 0.9 | nt | 8
CCC(=O)Nc1cccc(NC(=O)CSc2nnnn2C)c1 | 8 | 0 | 1 | 1 | -14 | -2
O=C(COC(=O)c1cncc(Br)c1)NCC1CCCO1 (stereo not drawn) | -4 | 0 | 1 | 0.8 | -22 | 18
O=C1c2ccccc2C(=O)N1CSc1nnnn1-c1ccccc1 | -4 | -109 | 2.1* | 0.2 | -12 | 83*
Cc1ccc(Cl)cc1N1CCN(C(=O)c2cn(C)c(=O)c3c2c2ccccc2n3C)CC1 | -6 | 96* | 0 | 0.1 | 52 | 86*
CCCCn1c(SCc2nc3ccccc3s2)nc2cc(S(N)(=O)=O)ccc21 | -13 | 73* | 0.3 | 0.8 | nt | 17
C/C(=N/Nc1nc(-c2ccc(Cl)cc2)cs1)c1cccs1 | -10 | 48 | 0.5 | 0.8 | nt | 22
SMILES | E coli WT exp | CYP2C9 inh | CYP2C9 act | CYP2C19 activ | Ecoli tolC | CYP2C19 inh
CCN(CC)C(=O)Cn1cc(/C=C(\C#N)C(=O)N2CCN(c3ccccc3)CC2)c2ccccc21 | -11 | 56* | 0.4 | 0.3 | nt | 71*
O=C(COC(=O)c1ccc(S(=O)(=O)NCc2ccco2)cc1)NC1CCCCC1 | -11 | 31 | 0.7 | 1 | nt | 3
Cc1sc2ncnc(Nc3ccccc3)c2c1C | 3 | -1 | 1 | 0.5 | nt | 50*
Cc1ccc(S(=O)(=O)/C(C#N)=C/c2c(N3CC(C)OC(C)C3)nc3ccccn3c2=O)cc1 (stereo not drawn) | 0 | 57* | 0.4 | 0.8 | nt | 20
CCN(Cc1ccccc1)C(=O)COC(=O)c1n[nH]c2ccccc12 | -1 | 4 | 1 | 0.5 | nt | 45
O=C(NCCCN1CCN(c2cccc(Cl)c2)CC1)c1nc(-c2ccncc2)no1 | -1 | 87* | 0.1 | 0.3 | -5 | 70*
O=C(CSc1nnnn1-c1ccccc1)N1CCc2ccccc21 | -6 | -9 | 1.1 | 1.1 | -4 | -6
CN(CC(=O)Nc1ccc(Cl)cc1)CC(=O)Nc1cc(Cl)ccc1C#N | 6 | -24 | 1.2 | 0.4 | 18 | 63*
CCc1ccc(CC)c(S(=O)(=O)Nc2ccc(O)c(C(=O)O)c2)c1 | 4 | 77* | 0.2 | 0.9 | 9 | 6
C=CCn1c(-c2cc(OC)cc(OC)c2)n[nH]c1=S | 7 | 16 | 0.8 | 0.7 | 7 | 33
O=C(CCC(NC(=O)OCc1ccccc1)C(=O)OCC(=O)N1CCCCC1)OCC(=O)N1CCCCC1 (stereo not drawn) | 2 | 92* | 0.1 | 0.2 | nt | 83*
Cc1noc(C)c1COc1ccc(C(=O)OCC(=O)N2CC3(C)CC2CC(C)(C)C3)cc1 (stereo not drawn) | -6 | 53* | 0.5 | 0.4 | 22 | 64*
COc1ccccc1-c1nnc(NC(C)=O)s1 | 0 | -110 | 2.1* | 1.1 | 14 | -7
CCOC(=O)N1CCC(N2Cc3cccc(C(=O)Nc4ccc(CC)cc4)c3C2=O)CC1 | -3 | 100* | 0 | 0.1 | nt | 94*
CN=Cc1cc(-c2ccccc2)sc1O | 5 | -28 | 1.3 | 0.8 | 4 | 24
C/C(N)=C(/C#N)C(=O)CSc1nnnn1-c1ccccc1 | 3 | -11 | 1.1 | 0.4 | nt | 64*
O=C(c1ccc2c(c1)OCO2)[C@@H]1[C@@H]2C(=O)N(C3CCCCC3)C(=O)[C@@H]2C2c3ccccc3C=CN21 (stereo partly drawn) | -14 | 76* | 0.2 | 0.4 | 0 | 58*
O=C(c1csc2c1CCCC2)N1CCN(c2ncccn2)CC1 | -7 | 82* | 0.2 | 0.3 | -15 | 65*
O=C(O)CCCCCNC(=O)c1ccccc1Br | 7 | 16 | 0.8 | 0.7 | nt | 28
COCCNC(=O)C(C)Oc1ccc(Cl)cc1Cl (stereo not drawn) | -5 | 46 | 0.5 | 0.1 | 6 | 94*
